The source of these data is publication PMC12374733 (Journal of the American Chemical Society, 2025).

Where two headings read alike, the source gives them in different places.

Series [1] can be described thus: Cell viability, colorimetric sulforhodamine B assay. Format: cell-based, mouse. The note with it: mouse, NIH-3T3 cells.
The next series has as its system NIH-3T3 cells. The description is as above. Format: cell-based, mouse.
For the next series, the system named is SH-SY5Y cells. The series is described as follows: Cell viability during in-cell synthesis of cinacalcet. Format: cell-based, human. The note with it: SH-SY5Y; for IC50: Homo sapiens. Put shortly:
(§1)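 SH-SY5Y cells were pretreated with aldehyde substrate (200 μM) and sodium formate hydride source (1 mM) for 3 h, then washed with fresh media. The amine partner and Cp* iridium catalyst were added together for a further 24 h. Controls lacked one or more reaction components. Viability is expressed relative to untreated cells.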

Assay in series [2]: as above
The series is classed as cell-based, human. The note with it: human, SH-SY5Y cells. Put shortly:
as §1

Series [3] in a line: Lipophilicity, partition between octanol and PBS. The series is classed as physicochemical. The note with it: shake-flask.

As a reminder, the viability is the share of living cells, or the viability signal relative to a control. The molecule `O=CCc1ccccc1` [1c, phenylacetaldehyde] displayed a viability at 3 h, 400 µM in series [1] of 38%. The IC50 in the series on NIH-3T3 cells (Mus musculus, NIH3T3, read-out: 50% inhibition concentration (IC50)) is 185 µM.
Consider `C[C@@H](NCCCc1cccc(C(F)(F)F)c1)c1cccc2ccccc12` [cinacalcet, reference compound], for which the IC50 in the series on SH-SY5Y cells is 16 µM.
In the case of `C[C@@H](N)c1cccc2ccccc12` [(R)-41, (R)-1-(1-naphthyl)ethylamine], the IC50 in the series with SH-SY5Y cells is 1500 µM.
The molecule `OCCc1ccccc1` [2c] returned an IC50 with NIH-3T3 cells (NIH-3T3 cell viability) of more than 7000 µM.
For the molecule `O=CCCc1cccc(C(F)(F)F)c1` [1p, 3-(3-(trifluoromethyl)phenyl)propanal], the viability at 3 h, 200 μM in series [2] was not below 85%. In addition, the IC50 with SH-SY5Y cells is 175 µM.
For the molecule [Cp*Ir(picolinamidate)Cl] [Ir1], the “partition coefficients (Log P)” value in series [3] turned out to be 1.24. The IC50 with NIH-3T3 cells (read-out: 50% inhibition concentration (IC50), NIH-3T3 cell viability) was found to be 62 µM. The “cell viability relative to untreated control” value in the series with SH-SY5Y cells (1p (200 μM), HCOONa (1 mM), (R)-41 and Ir catalyst all present, 24 h) is 28%.
In the case of `CC(N)c1ccc(O)cc1` (stereo not shown) [compound 10, 4-(1-aminoethyl)phenol], the viability at 24 h, 1 mM in series [1] is not below 84%. The molecule also showed an IC50 in the series on NIH-3T3 cells (Mus musculus, NIH3T3) of more than 8000 µM.
In the series with NIH-3T3 cells (Mus musculus, NIH3T3), `NCCc1ccccc1` [3c, phenethylamine] displayed an IC50 of more than 7000 µM.
